Experimental data from different studies.
Lines come from different studies, so protocols differ.
PLCD1: 1-phosphatidylinositol 4,5-bisphosphate phosphodiesterase delta-1 (PLCD1, Homo sapiens, UniProt P51178)
HTR2B: 5-hydroxytryptamine receptor 2B (HTR2B, Homo sapiens, UniProt P41595)
FLT3: Receptor-type tyrosine-protein kinase FLT3 (FLT3, Homo sapiens, UniProt P36888)
CSNK1D: Casein kinase I isoform delta (CSNK1D, Homo sapiens, UniProt P48730)
FLT3 F691L: Receptor-type tyrosine-protein kinase FLT3 (FLT3, Homo sapiens, UniProt P36888, F691L)
FLT3 ITD: Receptor-type tyrosine-protein kinase FLT3 (FLT3, Homo sapiens, UniProt P36888, ITD)

| Compound | target | test | endpoint | value |
| --- | --- | --- | --- | --- |
| CCOc1ccc(-c2cc(C(=O)O)c(-c3ccc(Cl)cc3)o2)cc1 | PLCD1 | ligand displacement, FP | Ki | > 100 µM |
| O=C(O)c1cc(-c2ccc(-c3ccc(Cl)s3)cc2)c2ccc(-c3ccc(C(F)(F)F)cc3)cc2c1 | 5-hydroxytryptamine receptor 2C (HTR2C, Homo sapiens, UniProt P28335) | cell-free assay, radioligand | Ki | 0.91 µM |
| COc1cc2c3c(c1OC)-c1c(OC)ccc(N4CCOCC4)c1CC3N(C)CC2 (stereo not drawn) | HTR2B | ligand displacement, radioligand | Ki | 0.773 µM |
| CN(C)CCNC(=O)c1ccc(-c2nc3ccc4[nH]ncc4c3c3c2CCCCC3)c(F)c1 | FLT3 | enzyme activity, inhibitor | IC50 | 0.053 µM |
| COc1cc2c3c(c1OC)-c1c(OC)ccc(-c4ccc(C#N)cc4)c1CC3N(C)CC2 (stereo not drawn) | HTR2B | ligand displacement, radioligand | Ki | 0.856 µM |
| CCn1c2ccccc2c2cc(Nc3ccnc(NCCCN4CCOCC4)n3)ccc21 | CSNK1D | binding, SPR | Kd | > 50 µM |
| Cc1n[nH]c2ccc3nc(-c4ccc(C(=O)NCCN(C)C)cc4F)c4c(c3c12)CCCC4 | FLT3 F691L | enzyme activity, inhibitor | IC50 | 0.072 µM |
| CCOc1ccc(C(=O)CC(SCc2ccccc2Br)C(=O)O)cc1 (stereo not drawn) | PLCD1 | ligand displacement, FP | Ki | > 1000 µM |
| COc1cc2c3c(c1OC)-c1c(OC)ccc(O)c1CC3N(C)CC2 (stereo not drawn) | HTR2B | ligand displacement, radioligand | Ki | 1.42 µM |
| CCOc1ccc(C(=O)CC(SCc2ccc(Br)cc2)C(=O)O)cc1 (stereo not drawn) | PLCD1 | ligand displacement, FP | Ki | > 1000 µM |
| CN(C)CCNC(=O)c1ccc(-c2nc3ccc4[nH]ncc4c3c3c2CCCC3)cc1 | FLT3 F691L | enzyme activity, inhibitor | IC50 | 0.157 µM |
| CN(C)C(=O)c1cc2cnc(Nc3ccc(C(=O)NCCCCCCOc4cccc5c4C(=O)N(C4CCC(=O)NC4=O)C5=O)cc3)nc2n1C1CCCC1 (stereo not drawn) | Ephrin type-B receptor 6 (EPHB6, Homo sapiens, UniProt O15197) | binding, competition with immobilised ligand | Kd | < 0.2 µM |
| CCOc1ccc(C(=O)CC(SCc2ccc(Cl)cc2)C(=O)OC)cc1 (stereo not drawn) | PLCD1 | ligand displacement, FP | Ki | > 1000 µM |
| COCc1n[nH]c(N)c1-c1ccc(Cl)cc1 | CSNK1D | binding, SPR | Kd | > 50 µM |
| CCOc1ccc(C(=O)CC(SCc2ccc(Cl)cc2)C(=O)O)cc1OCC (stereo not drawn) | PLCD1 | ligand displacement, FP | Ki | > 1000 µM |
| CSCC[C@H](NC(C)=O)C(=O)N[C@@H](CC(=O)O)C(=O)N[C@@H](Cc1ccccc1)C(N)=O | Gastrin/cholecystokinin type B receptor (CCKBR, Homo sapiens, UniProt P32239) | β-arrestin recruitment, agonist | EC50 | 18.7 µM |
| Cc1n[nH]c2ccc3nc(-c4ccc(C(=O)NCCN(C)C)cc4)c4c(c3c12)CCCCC4 | FLT3 | enzyme activity, inhibitor | IC50 | 0.099 µM |
| O=c1[nH]c(N2CCCC2)nc2ccccc12 | CSNK1D | binding, SPR | Kd | 43.8 µM |
| Cc1n[nH]c2ccc3nc(-c4ccc(C(=O)NCCN(C)C)cc4)c4c(c3c12)CCC(F)(F)C4 | FLT3 ITD | enzyme activity, inhibitor | IC50 | 0.355 µM |
| COc1ccccc1C(=O)CC(SCc1ccc(Cl)cc1)C(=O)O (stereo not drawn) | PLCD1 | ligand displacement, FP | Ki | > 1000 µM |
| c1cc(CN2CCCNCCNCCCNCC2)ccc1CN1CCCNCCNCCCNCC1 | CSNK1D | binding, SPR | Kd | > 50 µM |
| Cc1n[nH]c2ccc3nc(-c4ccc(C(=O)NCCN(C)C)cc4)c4c(c3c12)CCCC4 | FLT3 F691L | enzyme activity, inhibitor | IC50 | 0.053 µM |
| COc1cc(C(C)=O)c(F)cc1O | CSNK1D | binding, SPR | Kd | > 50 µM |
| CN(C)CCN(C)C(=O)c1ccc(-c2nc3ccc4[nH]ncc4c3c3c2CCCCC3)cn1 | FLT3 ITD | enzyme activity, inhibitor | IC50 | > 1 µM |
| CNc1cncc(Cl)n1 | CSNK1D | binding, SPR | Kd | > 50 µM |
| CCOc1cccc(C(=O)CC(SCc2ccc(Cl)cc2)C(=O)O)c1 (stereo not drawn) | PLCD1 | ligand displacement, FP | Ki | 474 µM |
| Brc1ccc2nccnc2c1 | CSNK1D | binding, SPR | Kd | > 50 µM |
| CCOc1ccc(C(=O)CC(SCc2ccc(F)cc2)C(=O)O)cc1 (stereo not drawn) | PLCD1 | ligand displacement, FP | Ki | > 1000 µM |
| c1ccc(-c2oc3ncnc(NCCCN4CCOCC4)c3c2-c2ccccc2)cc1 | CSNK1D | binding, SPR | Kd | > 50 µM |
| CN(C)CCN(C)C(=O)c1ccc(-c2nc3ccc4[nH]ncc4c3c3c2CCCCC3)cc1 | FLT3 ITD | enzyme activity, inhibitor | IC50 | > 1 µM |
